Sampled rows, rich in hits. Any-hit rate of the full collection: about 2.1%.
CAL PDZ FP-1: inhibitors of human CAL PDZ peptide binding; Q9HD26; purified CAL PDZ, TMR-peptide fluorescence polarization, 1 h; inhibition, % at 20 µM; AID 504414; 0.02% of 330,000 active;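 active means highest replicate inhibition of at least 40%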;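 further: plate controls were DMSO neutral control wells for no effect and unlabeled competitor peptide control wells for full effect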
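Test system: tagged CAL PDZ domain / Buffer or medium: sodium phosphate/NaCl buffer pH 7.4 with TCEP, IgG, Thesit / Reagent: TMR-labelled reporter peptide T*-PRC34 bound in PDZ groove / Compound dosing: single point, 20 µM / Schedule: 1 h incubation at room temperature before polarization reading / Technique: fluorescence polarization (mP) / Benchmarks: unlabelled peptide, DMSO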
CAL PDZ FP-2: blocks peptide binding to the human CAL PDZ domain; Q9HD26; purified CAL PDZ, TMR-peptide fluorescence polarization, 1 h; inhibition, % at 24.9 µM; 0.92% of 300,000 active; AID 602252;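 active means mean inhibition of at least 30% with at least half of replicates also reaching 30%; inconclusive means no clear call, values can overlap the other calls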;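 further: 0% = DMSO neutral control and 100% = excess unlabeled competitor peptide PRC23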
SR-BI HDL uptake: blocks mouse SR-BI lipid uptake from DiI-HDL; Q61009; ldlA[mSR-BI] CHO cells, DiI-HDL uptake fluorescence, 3 h; inhibition, % at 12.5 µM; 0.96% of 320,000 active; AID 488896;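 active means mean replicate inhibition of at least 70% and a set share of replicates each scoring 70 or more; inconclusive means meets just one of the two criteria; inactive means fails both criteria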;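 further: 0% = median of neutral control wells and 100% = median of positive control wells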
Target sequence (Q61009 whole entry, looked up): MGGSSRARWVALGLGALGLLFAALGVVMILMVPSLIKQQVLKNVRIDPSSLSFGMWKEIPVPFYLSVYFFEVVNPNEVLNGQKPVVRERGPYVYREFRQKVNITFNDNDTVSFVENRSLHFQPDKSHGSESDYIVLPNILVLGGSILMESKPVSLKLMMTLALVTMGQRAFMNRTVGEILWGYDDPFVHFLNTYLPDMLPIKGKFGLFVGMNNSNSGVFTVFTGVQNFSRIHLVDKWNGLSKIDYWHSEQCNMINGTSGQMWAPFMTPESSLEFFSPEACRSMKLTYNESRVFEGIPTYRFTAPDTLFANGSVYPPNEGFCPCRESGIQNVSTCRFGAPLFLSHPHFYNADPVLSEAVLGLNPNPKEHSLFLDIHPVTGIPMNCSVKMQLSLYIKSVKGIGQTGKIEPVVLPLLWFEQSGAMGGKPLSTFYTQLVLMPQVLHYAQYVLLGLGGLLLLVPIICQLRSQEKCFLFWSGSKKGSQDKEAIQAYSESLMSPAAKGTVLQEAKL
SR-BI DiI-HDL act: activators of SR-BI mediated HDL lipid uptake; CHO ldlA[mSR-BI] cells, DiI-HDL uptake fluorescence, 3 h; 100 = double the neutral-control signal; activation, % at 12.5 µM; 0.096% of 320,000 active; AID 504775;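 active means mean replicate activation of at least 60% and every replicate at or above 60%; inconclusive means mean or all-replicate condition met, but not both; inactive means mean below 60% and not all replicates reaching 60%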;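 further: 0% = median plate neutral-control signal and 100% = twice that signal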
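Test system: SR-BI-overexpressing, LDLR-lacking CHO cells. Measured by: DiI fluorescence, bottom read. Medium: Ham's F12 with 0.5% BSA, HEPES 25 mM, pH 7.4. Timing: 3 h uptake period with compound, 37 °C.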
miR122 inh: inhibitors of miR-122 in Huh7 cells. Huh7 miR-122 Renilla luciferase sensor, 48 h; neutral wells = 0, positive control = 100. activation (reporter increase), % at 12.5 µM. 0.3% of 340,000 active. AID 602342;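 active means mean replicate activation score at least 90 and every replicate individually at or above 90; inconclusive means only one of the two criteria met; inactive means neither criterion met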;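 further: higher luciferase means less miR-122 activity so hits act as miR-122 inhibitors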
ARNT TACC3 PPI: ARNT/TACC3 interaction disruption | Q9Y6A5 | AlphaScreen His-ARNT PAS-B/GST-TACC3 binding, luminescence; TACC3 fragment carries E629A point mutation | inhibition, % at 9.99 µM | 0.66% of 390,000 active | AID 623870;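 active means mean inhibition of replicates at least 50% and at least half of replicates each reaching 50%; inconclusive means half or more replicates reach 50% but mean below 50%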;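 further: 0% = complete ARNT plus TACC3 wells and 100% = ARNT alone without TACC3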
Starred values were filed as active, the others as inactive; i = inactive; ? = inconclusive; / = no result given; + = active, no number; ! = a repeat was not active; [ ] = dose if it differs, or a comment.

SMILES	CAL PDZ FP-1	CAL PDZ FP-2	SR-BI HDL uptake	SR-BI DiI-HDL act	miR122 inh	ARNT TACC3 PPI
O=S(=O)(c1ccccc1)N1C[C@H]2[C@@H](c3ccccc31)[C@@H](CO)N2Cc1ccc2c(c1)OCO2	/	/	/	/	140.0*[16.7 µM]	-3.8
CCCn1nnc(NC(=S)NC(=O)/C=C/c2ccc(Cl)cc2)n1	-1.5	/	-364.0	364.0*	-7.0	-4.8
COCCCNC(=S)N(CCO)Cc1cc2cc3c(cc2[nH]c1=O)OCCO3	0.7	0.2	22.0	-22.0	-3.4	2.4
c1ccc2c(c1)SCc1nnc(-c3ccncc3)n1-2	-0.8	95.9*	8.2	-8.2	/	-6.2
O=C(Nc1ccc(F)cc1F)c1ccc(S(=O)(=O)NCc2ccco2)cc1	-0.8	47.7*	29.0	-29.0	17.5	-2.4
COc1ccc(NC(=O)CCC(=O)c2cccs2)cc1S(=O)(=O)Nc1ccc(Cl)cc1	-2.1	-1.2	15.0	-15.0	321.6*	-0.7
Cc1cc(N/N=C/c2ccccc2O)nc(-c2ccccc2O)n1	0.0	1.5	13.7	-13.7	/	-6.5
O=C(NCCCN1CCOCC1)c1cc(-c2ccco2)nc2ccccc12	-1.4	-1.8	-6.4	6.4	/	/
O=C(C[C@@H]1C[C@H]2c3cc(NC(=O)Nc4ccccc4)ccc3O[C@H]2[C@H](CO)O1)NCc1ccncc1	/	/	/	/	2.0[16.7 µM]	3.7
CC(C)(C)C(=O)Nc1sc(-c2ccccc2)cc1C(=O)O	0.1	-6.5	-5.0	5.0	11.4	-3.7
COc1cccc(OC)c1C(=O)NNC(=O)c1cccc(COc2ccc3c(c2)CCC3)c1	-1.9	-2.3	75.6*	-75.6	1.5	-0.2
COc1ccc(OC)c(NC(=O)c2cc(S(=O)(=O)NCc3ccco3)ccc2F)c1	-0.4	/	82.9*	-82.9	53.8	0.7
CCC(=O)Nc1ccc2c(c1)Cc1cc(NC(=O)CC)ccc1-2	0.0	/	74.0*	-74.0	-5.6	-6.6
C[C@H](CO)N1C[C@H](C)[C@H](CN(C)Cc2ccc(-c3ccccc3)cc2)Oc2ccc(NS(C)(=O)=O)cc2CC1=O	/	/	/	/	-3.3[16.7 µM]	-3.4
COc1ccccc1CNC(=O)COc1ccc(C)cc1	0.4	/	i	718.1*	-1.8	4.0
COc1ccc(CC2C(=O)OC(C)(C)OC2=O)cc1	-0.7	0.0	-30.1	30.1	0.8	11.1
CCN(CC)CC(=O)Nc1ccc2c(c1)N(C(=O)CN(CC)CC)c1ccccc1CC2	-1.5	22.1	-19.6	19.6	-0.3	8.7
Nc1[nH]c(N=NC(=O)c2ccc(F)cc2)c2ccccc12	-1.0	/	7.9	-7.9	/	-4.0
CN(CC(=O)Nc1ccc(F)c(F)c1F)C(=O)C1=NN(c2ccccc2)C(=O)CC1	0.1	31.5*	5.5	-5.5	/	/
COc1ccc(CC(=O)OCC(=O)NCc2ccccc2Cl)cc1OC	-0.1	0.4	-80.0	80.0*	/	-0.9
O=C(NC1CCCC1)C1CCCN(S(=O)(=O)c2ccc(-n3cnnn3)cc2)C1 (stereo not drawn)	/	33.5*	-14.7	14.7	1.7	-5.8
C[C@H]1CN([C@@H](C)CO)C(=O)c2cc(N(C)C)ccc2O[C@H]1CN(C)S(=O)(=O)c1ccc(Cl)cc1	/	/	/	/	4.3[16.7 µM]	/
COCC(=O)Nc1ccc2c(c1)C(=O)N(C)[C@H]1CC[C@@H](CC(=O)O)O[C@H]1CO2	/	/	/	/	262.5*[16.7 µM]	6.2
Cc1ccc(NC(=O)c2cc(=O)c3ccccc3o2)cc1S(=O)(=O)N1CCCCC1	-3.5	-2.3	80.3*	-80.3	/	-2.2
O=C1CC(c2ccccc2)=C(c2ccccc2)C1	50.2*	-4.1	-13.2	13.2	/	7.7
SMILES	CAL PDZ FP-1	CAL PDZ FP-2	SR-BI HDL uptake	SR-BI DiI-HDL act	miR122 inh	ARNT TACC3 PPI
O=C(NC(=S)Nc1ccc(S(=O)(=O)Nc2nccs2)cc1)c1ccc(F)cc1	-1.6	53.9*	-19.8	19.8	/	1.9
COc1ccc(NC(=O)N(C)C[C@@H]2OCCCC[C@@H](C)Oc3ccc(NC(=O)Nc4c(C)noc4C)cc3C(=O)N([C@@H](C)CO)C[C@H]2C)cc1	/	/	/	/	-2.9[16.7 µM]	-0.1
Cc1ccc2c(c1)c(C1=NC(=S)NC1=O)c(O)n2C	-0.9	30.3*	6.0	-6.0	/	6.2
O=C(C[C@H]1CC[C@@H](NC(=O)CN2CCOCC2)[C@H](CO)O1)NC1CCCCC1	/	/	/	/	/	7.9
C[C@@H]1CN([C@H](C)CO)C(=O)c2cc(-c3ccccc3)cnc2O[C@@H]1CN(C)C(=O)c1ccccc1F	/	/	/	/	/	7.3
CCOC(=O)CC(=O)Nc1nnc(C(C)C)s1	-1.2	37.9*	-3.2	3.2	-9.2	-9.4
CC(C)Nc1nnc(SCC(=O)Nc2ccc3c(c2)C(=O)c2ccccc2C3=O)s1	0.8	0.4	27.3	-27.3	2.8	3.0
CCN(CC)S(=O)(=O)c1cc(NC(=O)c2ccc(Br)s2)ccc1C	-1.9	5.1	75.1*	-75.1	8.4	3.2
Cc1cccc(NC(=O)c2ccc(N3CCCCC3)c([N+](=O)[O-])c2)n1	-1.7	/	76.6*	-76.6	-20.0	15.8
O=C(Nc1ccc(F)cc1F)c1ccc(S(=O)(=O)N2CCCCC2)cc1	0.4	33.5*	34.8	-34.8	-4.5	3.4
CN1C(=O)c2cc(NC(=O)C3CC3)ccc2OC[C@@H]2O[C@@H](CC(=O)NCc3cccc(F)c3)CC[C@@H]21	/	/	/	/	20.8[16.7 µM]	-7.2
Cc1ccc(C(=O)NCc2ccco2)cc1S(=O)(=O)N1CCCCC1	-3.3	-1.1	21.1	-21.1	10.3	2.9
COc1ccc(OC)c(COC(=O)c2cc([N+](=O)[O-])ccc2N2CCOCC2)c1	-3.1	0.9	59.1	-59.1	30.7	/
CC(=O)N(C)C[C@H]1Oc2ncc(/C=C/c3ccccc3)cc2C(=O)N([C@@H](C)CO)C[C@H]1C	/	/	/	/	-1.6[16.7 µM]	3.9
COc1ccccc1C#Cc1ccc([C@H]2[C@H](CO)N3CCCCN(C(=O)C4CC4)C[C@@H]23)cc1	/	/	/	/	-23.5[16.7 µM]	-2.0
COCC(=O)N(C)C[C@H]1Oc2cc(C#Cc3cccnc3)ccc2S(=O)(=O)N([C@H](C)CO)C[C@H]1C	/	/	/	/	-13.5	+!
